Paper PMC3561458 (Investigational new drugs, 2011)

Assays:
CDK4 = details: cited from earlier work
[1] = tested on: CDK related biomarkers Cyclin A2, Cyclin B1 and Ki67; assay: Pharmacodynamics: qRT-PCR on skin biopsies; format: in vivo, human; details: pre- vs post-treatment
[2] = tested on: advanced/metastatic solid tumors; assay: Antitumor activity; format: in vivo, human
In short: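 Adults (≥18 y) with relapsed or refractory solid tumours and no standard therapy, ECOG 0–1, take the test compound as capsules orally once daily for 7 consecutive days in 2-week cycles (S1). Patients stay on study until progression, refusal or unacceptable toxicity. Disease is assessed by RECIST every 8 weeks and at study discontinuation.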

CDK2/Cyclin A complex = details: read-out: IC50, CDK2/Cyclin A complex; cited from earlier work
CDK7 = details: cited from earlier work

Structure (SMILES): CNC(=O)c1nn(C)c2c1C(C)(C)Cc1cnc(Nc3ccc(N4CCN(C)CC4)cc3)nc1-2 [PHA-848125AC, N,1,4,4-tetramethyl-8-{[4-(4-methylpiperazin-1-yl)phenyl]amino}-4,5-dihydro-1H-pyrazolo [4,3-h]quinazoline-3-carboxamide]
- inhibitory activity towards CDK4 (CDK4): inhibitory activity
- modulation of CDK related biomarkers Cyclin A2, Cyclin B1 and Ki67 [1]: down modulation
- duration of stabilization ([2]; CRC patient, 150 mg/day, S1): 55.6 weeks
- duration of stabilization ([2]; NSCLC patient, 200 mg/day, S1): 24.6 weeks
- objective response ([2]; S1): No objective response
- patients discontinued for lack of efficacy ([2]; S1 N=22): 81.8%
- patients discontinued for lack of efficacy ([2]; S2 N=15): 86.7%
- duration of stabilization ([2]; carcinoid patient, 180 mg/day, S2): 29.1 weeks
- duration of stabilization ([2]; pancreatic adenocarcinoma patient, 180 mg/day, S2): 39.3 weeks
- IC50 (CDK2/Cyclin A complex): 45 nM
- inhibitory activity towards CDK7 (CDK7): inhibitory activity
